Data reported in ChEMBL document CHEMBL2406952, “Identification of vitamin d3-based hedgehog pathway inhibitors that incorporate an aromatic a-ring isostere” (ACS Med Chem Lett, 2013).
Active and inactive are the calls of the source. The calls are words filed in the database; no cut-off is given here.

Legend:
Daoy = experiment: Downregulation of Gli1 mRNA expression in human DaOY cells at 2.5 uM relative to DMSO-treated control; format: functional
[1] = Inhibition of Hedgehog signaling in mouse ASZ001 cells assessed as downregulation of Gli1 mRNA expression after 48 hrs by RT-PCR analysis; format: cell-based; details: ASZ001, 48 h
Summary of the method: (§1)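 Gli1 mRNA dose-response after 48 h compound incubation, used to derive IC50 (μM). Each value comes from at least two separate experiments, each performed in triplicate.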

[2] = molecular target: T1, Vitamin D3 receptor (Mus musculus) (UniProt P48281); experiment: Activation of VDR in mouse M210B4 cells assessed as upregulation of Cyp24A1 mRNA expression at 1 uM after 24 hrs by RT-PCR analysis relative to DMSO-treated control; format: cell-based
T1 sequence (whole entry): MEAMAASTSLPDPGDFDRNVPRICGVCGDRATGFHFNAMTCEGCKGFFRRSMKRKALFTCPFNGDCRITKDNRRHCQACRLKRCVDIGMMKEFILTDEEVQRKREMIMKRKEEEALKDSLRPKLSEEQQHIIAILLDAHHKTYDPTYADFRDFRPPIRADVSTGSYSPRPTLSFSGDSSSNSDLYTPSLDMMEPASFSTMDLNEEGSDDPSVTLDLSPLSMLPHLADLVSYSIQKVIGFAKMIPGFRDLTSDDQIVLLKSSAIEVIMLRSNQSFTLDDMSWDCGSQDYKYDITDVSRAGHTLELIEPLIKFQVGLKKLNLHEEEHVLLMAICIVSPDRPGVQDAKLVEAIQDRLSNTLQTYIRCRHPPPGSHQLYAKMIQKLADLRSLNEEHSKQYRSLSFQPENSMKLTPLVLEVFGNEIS
Summary of the method: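 M2-10B4 murine bone marrow stromal cells treated for 24 h at 1 μM; Cyp24A1 mRNA normalized to ActinB and expressed relative to DMSO vehicle, set to 1.0.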

[3] = Inhibition of Hedgehog signaling in human DaOY cells assessed as downregulation of Gli1 mRNA expression after 48 hrs by RT-PCR analysis; format: cell-based; summary of the method: as §1
[4] = molecular target: T1, Vitamin D3 receptor (Mus musculus); experiment: Activation of VDR in mouse ASZ001 cells assessed as upregulation of Cyp24A1 mRNA expression at 5 uM after 48 hrs by RT-PCR analysis relative to DMSO-treated control; format: cell-based
Summary of the method: (§2)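 Cyp24A1 mRNA measured after 48 h exposure to analogue and normalized to ActinB, expressed relative to DMSO vehicle-treated cells (set as 1.0). Single concentrations tested were 2.5, 5 or 10 μM.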

[5] = Inhibition of Hedgehog signaling in mouse M210B4 cells assessed as downregulation of Gli1 mRNA expression after 24 hrs by RT-PCR analysis; format: cell-based; details: M210B4, 24 h
Summary of the method: (§3)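 Oxysterol-stimulated cells (20(S)- plus 22(S)-hydroxycholesterol, 5 μM each) were treated with compound across a dose range for 24 h. Gli1 and Ptch mRNA were normalized to ActinB, and IC50 values were derived. VD3 was dosed up to 10 μM.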

[6] = molecular target: T2, Vitamin D3 receptor (Homo sapiens) (UniProt P11473); experiment: Activation of VDR in human DaOY cells assessed as upregulation of Cyp24A1 mRNA expression at 2.5 uM after 48 hrs by RT-PCR analysis relative to DMSO-treated control; format: cell-based
T2 sequence (whole entry): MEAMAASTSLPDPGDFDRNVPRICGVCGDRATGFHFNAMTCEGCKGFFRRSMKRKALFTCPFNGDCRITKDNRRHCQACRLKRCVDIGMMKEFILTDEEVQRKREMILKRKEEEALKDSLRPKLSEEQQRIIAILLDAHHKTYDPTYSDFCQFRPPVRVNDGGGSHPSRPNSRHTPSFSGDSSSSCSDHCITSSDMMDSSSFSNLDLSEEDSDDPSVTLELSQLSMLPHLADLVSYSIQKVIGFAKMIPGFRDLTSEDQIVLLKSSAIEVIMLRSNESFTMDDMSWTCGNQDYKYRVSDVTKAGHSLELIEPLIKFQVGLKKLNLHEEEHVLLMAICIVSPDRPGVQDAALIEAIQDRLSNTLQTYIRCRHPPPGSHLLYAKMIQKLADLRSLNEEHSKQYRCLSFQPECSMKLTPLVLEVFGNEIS
Summary of the method: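 Cells exposed to compound for 48 h; Cyp24A1 mRNA expression measured and expressed relative to DMSO vehicle-treated cells, set as 1.0.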

[7] = Inhibition of Hedgehog signaling in mouse M210B4 cells assessed as downregulation of Ptch mRNA expression after 24 hrs by RT-PCR analysis; format: cell-based; details: M210B4, 24 h; summary of the method: as §3
[8] = Inhibition of Hedgehog signaling in mouse C3H10T1/2 cells assessed as downregulation of Gli1 mRNA expression at 5 uM after 24 hrs by RT-PCR analysis relative to 20(S)-hydroxycholesterol and 22(S)-hydroxycholesterol; format: cell-based; details: C3H 10T1/2
Summary of the method: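 Endogenous Gli1 mRNA measured after 24 h at 5 μM and normalized to ActinB with DMSO vehicle set to 1.0. Cells stimulated with 20(S)-hydroxycholesterol plus 22(S)-hydroxycholesterol (5 μM each) define 100% pathway activity, and the analogue effect is given as % of this level.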

[9] = molecular target: T1, Vitamin D3 receptor (Mus musculus); experiment: Activation of VDR in mouse C3H10T1/2 cells assessed as upregulation of Cyp24A1 mRNA expression at 5 uM after 24 hrs by RT-PCR analysis relative to DMSO-treated control; format: cell-based; details: C3H 10T1/2
Summary of the method: (§4)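 Cyp24A1 mRNA normalized to ActinB and expressed relative to DMSO vehicle (set to 1.0). Cells treated for 24 h at 5 μM (some agents at 1 μM).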

[10] = molecular target: T2, Vitamin D3 receptor (Homo sapiens); experiment: Binding affinity to human VDR by fluorescence polarization assay
Summary of the method: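 Fluorescence polarization competition kit with full-length human VDR and a tight-binding fluorescent VDR ligand, run per manufacturer's instructions. Compounds tested at 50 and 100 μM, with calcitriol as positive control for binding.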

[11] = molecular target: T2, Vitamin D3 receptor (Homo sapiens); experiment: Activation of VDR in human DaOY cells assessed as upregulation of Cyp24A1 mRNA expression at 10 uM after 48 hrs by RT-PCR analysis relative to DMSO-treated control; format: cell-based; summary of the method: as §2
[12] = Inhibition of Hedgehog signaling in mouse C3H10T1/2 cells assessed as downregulation of Gli1 mRNA expression after 24 hrs by RT-PCR analysis; format: cell-based; details: for IC50: C3H 10T1/2, 24 h; for inhibition: C3H 10T1/2; summary of the method: as §3
[13] = molecular target: T2, Vitamin D3 receptor (Homo sapiens); experiment: Activation of VDR in human DaOY cells assessed as upregulation of Cyp24A1 mRNA expression at 5 uM after 48 hrs by RT-PCR analysis relative to DMSO-treated control; format: cell-based; summary of the method: as §2
[14] = Inhibition of Hedgehog signaling in mouse ASZ001 cells assessed as downregulation of Gli1 mRNA expression at 10 uM after 48 hrs by RT-PCR analysis relative to control; values are per cent of control
[15] = Inhibition of Hedgehog signaling in mouse C3H10T1/2 cells assessed as downregulation of Ptch mRNA expression after 24 hrs by RT-PCR analysis; format: cell-based; details: for IC50: C3H 10T1/2, 24 h; for inhibition: C3H 10T1/2; summary of the method: as §3
[16] = molecular target: T2, Vitamin D3 receptor (Homo sapiens); experiment: Activation of VDR in human HT-29 assessed as upregulation of Cyp24A1 mRNA expression after 6 hrs by Northern blotting analysis
[17] = molecular target: T1, Vitamin D3 receptor (Mus musculus); experiment: Activation of VDR in mouse M210B4 cells assessed as upregulation of Cyp24A1 mRNA expression at 5 uM after 24 hrs by RT-PCR analysis relative to DMSO-treated control; format: cell-based; summary of the method: as §4

Compound	IC50 [1] [µM]	IC50 [3] [µM]	fold change (FC) [4]	fold change (FC) [9]	Activity [10] [µM]	Gli1 mRNA level (% of OHC control) [8] [%]	further results
COC[C@H]1OC(=O)c2coc3c2[C@@]1(C)C1=C(C3=O)[C@@H]2CCC(=O)[C@@]2(C)C[C@H]1OC(C)=O [WORTMANNIN]							fold change (FC) (Daoy): 0.92
O=C(CCCCCCC(=O)Nc1ccccc1)NO [VORINOSTAT]							fold change (FC) (Daoy): 1.51
CC1=C2C[C@H]3[C@@H](CC=C4C[C@@H](O)CC[C@@]43C)[C@@H]2CC[C@]12O[C@@H]1C[C@H](C)CN[C@H]1[C@H]2C [CYCLOPAMINE]	0.66	0.16	0.8				fold change (FC) [2]: 1.5; IC50 [5]: 800 nM; fold change (FC) [6]: 1; IC50 [7]: 430 nM
CC(C)CCC[C@@H](C)[C@H]1CC[C@H]2[C@@H](OC(=O)c3ccccc3)CCC[C@]12C	> 10	> 10	1.1	1.2	> 100	105	fold change (FC) [11]: 0.6
Cc1ccc(NC(=O)c2ccc(CN3CCN(C)CC3)cc2)cc1Nc1nccc(-c2cccnc2)n1 [IMATINIB]							fold change (FC) (Daoy): 0.98
CC(C)CCC[C@@H](C)[C@H]1CC[C@H]2[C@@H](O)CCC[C@]12C	> 10	> 10	2.4	3.6		46.4	IC50 [12]: 3100 nM; fold change (FC) [13]: 0.8; level, % of control [14]: 65%; IC50 [15]: 2800 nM
CC(C)CCC[C@@H](C)[C@H]1CC[C@H]2[C@@H](OC(=O)c3cccc(OCc4ccccc4)c3)CCC[C@]12C				1	> 100	116	
CS(=O)(=O)c1ccc(C(=O)Nc2ccc(Cl)c(-c3ccccn3)c2)c(Cl)c1 [VISMODEGIB]	0.04	0.086					IC50 [5]: 200 nM; IC50 [7]: 140 nM

The next lines start with results.

IC50 [1] [µM]	IC50 [3] [µM]	fold change (FC) [4]	fold change (FC) [9]	Activity [10] [µM]	Compound	Gli1 mRNA level (% of OHC control) [8] [%]	further results
			6.7	> 100	CC(C)CCC[C@@H](C)[C@H]1CC[C@H]2[C@@H](OC(=O)c3cccc(C(=O)O)c3)CCC[C@]12C	40	
			1.6	> 100	CNc1cccc(C(=O)O[C@H]2CCC[C@]3(C)[C@@H]([C@H](C)CCCC(C)C)CC[C@@H]23)c1	97.8	
			1.6	> 100	O=C(O)c1cccc(O)c1	92.6	
7.1	9.2	2.5	24.3	> 100	CC(C)CCC[C@@H](C)[C@H]1CC[C@H]2[C@@H](OC(=O)c3cccc(N)c3)CCC[C@]12C	2.4	inhibition [12]: Dose-dependent effect; IC50 [12]: 2800 nM; fold change (FC) [13]: 0.5; inhibition [15]: Dose-dependent effect; IC50 [15]: 4500 nM
			1.2	> 100	CC(C)CCC[C@@H](C)[C@H]1CC[C@H]2[C@@H](OC(=O)c3cccc(Cl)c3)CCC[C@]12C	107	
			1.3	> 100	COc1cccc(C(=O)O[C@H]2CCC[C@]3(C)[C@@H]([C@H](C)CCCC(C)C)CC[C@@H]23)c1	104	
5.2	3.7	1.9	22.2	> 100	CC(C)CCC[C@@H](C)[C@H]1CC[C@H]2[C@@H](OC(=O)c3cccc(O)c3)CCC[C@]12C	1.9	inhibition [12]: Dose-dependent effect; IC50 [12]: 740 nM; fold change (FC) [13]: 0.4; Activity [16]: inactive; IC50 [5]: 1100 nM; inhibition [15]: Dose-dependent effect; IC50 [15]: 1100 nM; fold change (FC) [17]: 1.2; IC50 [7]: 1700 nM
			1.6	> 100	CC(=O)c1cccc(C(=O)O[C@H]2CCC[C@]3(C)[C@@H]([C@H](C)CCCC(C)C)CC[C@@H]23)c1	77.5	
